# In ChEMBL document CHEMBL1157562, “Piperazinyl glutamate pyridines as potent orally bioavailable P2Y12 antagonists for inhibition of platelet aggregation” (J Med Chem, 2010):
# Columns and labels:
# P2Y purinoceptor 12 = P2Y purinoceptor 12 (Homo sapiens, UniProt Q9H244); assay: Displacement of [33P]ADP from human recombinant P2Y12 receptor expressed in CHO cells; assay type: cell-based
# Summary of the method: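 Washed membranes from CHO cells expressing synthetic human P2Y12, incubated 1 h at room temperature with 0.2 nM 33P-MeSADP in 50 mM Tris/100 mM NaCl/1 mM EDTA. Compound was tested as a 7-point 3-fold series in triplicate. Nonspecific binding was defined with 300 nM 2-MeSADP, followed by filtration.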
# Platelet = assay: Relative potency, ratio of IC50 for drug to IC50 for AZD-6140 for platelet aggregation in human platelet rich plasma; assay type: functional
# [1] = Antiplatelet aggregation activity against adenosine diphosphate-induced human platelet rich plasma assessed as inhibition of platelet aggregation by turbidimetric method; assay type: functional; conditions: Homo sapiens, Platelet, Plasma
# Summary of the method: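 Human PRP, prepared by two-step centrifugation and adjusted to 330 000 platelets/μL with PPP. Compound was preincubated 5 min at 37 °C in 0.5% DMSO, then 20 μM ADP was added. OD626 was read kinetically for 15 min at 37 °C with mixing between reads.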
# Sequence of P2Y purinoceptor 12 (Q9H244 whole entry): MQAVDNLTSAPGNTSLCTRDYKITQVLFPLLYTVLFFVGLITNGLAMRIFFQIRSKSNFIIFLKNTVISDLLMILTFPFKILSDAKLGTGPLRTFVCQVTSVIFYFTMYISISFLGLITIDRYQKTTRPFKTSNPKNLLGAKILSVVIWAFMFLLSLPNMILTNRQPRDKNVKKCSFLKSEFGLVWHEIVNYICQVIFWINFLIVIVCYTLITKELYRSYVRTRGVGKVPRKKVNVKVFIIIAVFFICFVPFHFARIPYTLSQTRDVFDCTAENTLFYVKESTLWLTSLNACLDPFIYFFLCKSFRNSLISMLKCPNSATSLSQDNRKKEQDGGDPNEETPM
Compound,Ki (P2Y purinoceptor 12) [nM],Ratio IC50 (Platelet),IC50 [1] [nM]
CCCCOC(=O)N1CCN(C(=O)[C@H](CCC(=O)O)NC(=O)c2cc(OCCO)cc(-c3ccccc3)n2)CC1,20,5.1,7900
CCCCCOC(=O)N1CCN(C(=O)[C@H](CCC(=O)O)NC(=O)c2cc(CCCO)cc(-c3ccccc3)n2)CC1,3.8,2.6,1900
CCCCOC(=O)N1CCN(C(=O)[C@H](CCC(=O)O)NC(=O)c2cc(OCCC3CCNCC3)cc(-c3ccccc3)n2)CC1,3,0.45,460
CCCCCOC(=O)N1CCN(C(=O)[C@H](CCC(=O)O)NC(=O)c2cc(C(=O)NC)cc(-c3ccccc3)n2)CC1,10,9.7,6800
CCCCOC(=O)N1CCN(C(=O)[C@H](CCC(=O)O)NC(=O)c2cc(OCCC3CCCNC3)cc(-c3ccccc3)n2)CC1 (stereo not given in full),2.5,0.67,1000
CCCCOC(=O)N1CCN(C(=O)[C@H](CCC(=O)O)NC(=O)c2cc(OC3CCN(C(C)=O)CC3)cc(-c3ccccc3)n2)CC1,2.8,1.1,1200
CCOC(=O)N1CCN(C(=O)[C@H](CCC(=O)O)NC(=O)c2cc(N3CCC(N)CC3)cc(-c3ccccc3)n2)CC1,10,8.1,2800
CCCCOC(=O)N1CCN(C(=O)[C@H](CCC(=O)O)NC(=O)c2cc(OC3CCN(CCOC)CC3)cc(-c3ccccc3)n2)CC1,9.4,1.1,1200
CCCCOC(=O)N1CCN(C(=O)[C@H](CCC(=O)O)NC(=O)c2cc(N3CCC(NC)CC3)cc(-c3ccccc3)n2)CC1,2.7,0.86,1200
CCCCCOC(=O)N1CCN(C(=O)[C@H](CCC(=O)O)NC(=O)c2cc(CCC(=O)N3CCOCC3)cc(-c3ccccc3)n2)CC1,3.7,2.4,3100
CCCCCOC(=O)N1CCN(C(=O)[C@H](CCC(=O)O)NC(=O)c2cc(CCCOC)cc(-c3ccccc3)n2)CC1,8.4,6.6,5000
CCCCCOC(=O)N1CCN(C(=O)[C@H](CCC(=O)O)NC(=O)c2cc(CCCCOC)cc(-c3ccccc3)n2)CC1,8.3,4.5,4200
CCCCOC(=O)N1CCN(C(=O)[C@H](CCC(=O)O)NC(=O)c2cc(OCC3CCN(C(=O)C(F)(F)F)CC3)cc(-c3ccccc3)n2)CC1,10,2.8,3000
CCCCCOC(=O)N1CCN(C(=O)[C@H](CCC(=O)O)NC(=O)c2cc(N3CCC(OC)CC3)cc(-c3ccccc3)n2)CC1,15,3,3900
CCCCCCOC(=O)N1CCN(C(=O)[C@H](CCC(=O)O)NC(=O)c2cc(N3CCC(N4CCCC4)CC3)cc(-c3ccccc3)n2)CC1,2.6,2.3,1200
CCCCOC(=O)N1CCN(C(=O)[C@H](CCC(=O)O)NC(=O)c2cc(OC(=O)N(C)C3CCOC3)cc(-c3ccccc3)n2)CC1 (stereo not given in full),1.8,0.63,520
CCCCCOC(=O)N1CCN(C(=O)[C@H](CCC(=O)O)NC(=O)c2cc(OCC3CCN(C(=O)COC)CC3)cc(-c3ccccc3)n2)CC1,12,1.3,1300
CCCCCOC(=O)N1CCN(C(=O)[C@H](CCC(=O)O)NC(=O)c2cc(C(=O)N3CCN(C(C)=O)CC3)cc(-c3ccccc3)n2)CC1,1.7,0.48,320
CCCCCCOC(=O)N1CCN(C(=O)[C@H](CCC(=O)O)NC(=O)c2cc(NCCOC)cc(-c3ccccc3)n2)CC1,11,9.6,7300
CCCCOC(=O)N1CCN(C(=O)[C@H](CCC(=O)O)NC(=O)c2cc(OC3CCN(C(=O)C(F)(F)F)CC3)cc(-c3ccccc3)n2)CC1,12,3.4,2100
